This excerpt belongs to a sample that is enriched for hits.
HCT116 bCat-KO = primary screen for growth suppressors in beta-catenin knockout HCT116 cells (colon tumor, human). HCT116 beta-catenin knockout viability, CellTiter-Glo, 60 h; hits give low values. viability, % at 10 µM. 1.5% of 140,000 active. AID 818, 2007;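 active means viability at or under a set limit, the compound median less 4 SD, cut at about 6% in these data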
HUVEC prolif 384 = inhibitors of HUVEC proliferation, primary screen, cell-based, 384-well; viability, % at 10 µM (by protocol); CellTiter-Glo luminescence, 72 h; hits give low values; 1.1% of 86,000 active;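 active means viability at or below 30%; inactive means viability above 30%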
HCT116 PTEN-null = growth suppression of PTEN-null HCT116, primary screen, cell-based, CellTiter-Glo | AID 827, 2007 | HCT116 PTEN-null viability, 60 h; hits give low values | 1.2% of 140,000 active | viability, % at 10 µM;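 active means viability at or below a set limit, 4 SD under the median of all tested compounds, cut at about 3.7% in these data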;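 further: PTEN knockout HCT116 line with beta catenin targeted HCT116 as companion control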
Fibroblast inh = antiproliferative effect on LL 47 fibroblasts – human, LL 47 cells, CellTiter-Glo luminescence, primary screen; viability, % at 10 µM; AID 719, 2007; 1.1% of 85,000 active; LL 47 human lung fibroblast viability, ATP luminescence; hits give low values;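 active means viability at or below 50% in the single dose screen; inactive means viability above 50%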;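 further: compound exposure lasted 72 h before the ATP readout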
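Benchmarks: Cell-only wells, no compound | Test system: LL 47 human lung fibroblasts, passage 12 or lower | Input: 1,150 cells/well | Measured by: CellTiter-Glo luminescence measuring cellular ATP | Medium: IMEM, 15% FBS supplement | Schedule: Overnight attachment after seeding, then 72 h compound exposure at 37 °C | Doses: Compound addition at 0.1% DMSO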
H69AR growth 86K = proliferation blockers of H69AR lung cancer cells, primary screen, cell-based, human, 86K library; AID 598, 2007; viability, % at 10 µM; H69AR lung tumor viability, ATP luminescence, 72 h; hits give low values; 6% of 85,000 active;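 active means viability at or below 40%; inactive means viability above 40%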;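 further: multidrug resistant small cell line overexpressing MRP-1 efflux transporter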
Hits are given with their value; . = inactive; / = not tested or not shown.

SMILES	HCT116 bCat-KO	HUVEC prolif 384	HCT116 PTEN-null	Fibroblast inh	H69AR growth 86K
CCOc1cc(CNCCCN2CCOCC2)cc(Br)c1OCC(=O)Nc1cccc(C(F)(F)F)c1	1.9	/	1.5	/	/
CCOC(=O)C1=C(N)n2c(s/c(=C\c3cccs3)c2=O)=C(C(=O)OCC)C1c1cccs1 (stereo not drawn)	.	.	.	.	29
CC1(C)N=C(SCC(=O)Nc2ccc(Cl)cc2)C(c2ccc(Cl)cc2)=N1	.	.	.	.	8.4
Cc1ccccc1NC(=S)NC(C)C(c1cccs1)N1CCOCC1 (stereo not drawn)	.	/	.	/	/
CC1CC=C2C(C#N)=C(N)C(C#N)(C#N)C(c3cccs3)C2C1 (stereo not drawn)	.	.	.	.	32
COc1ccc2c(c1)O[C@H](c1ccc3c(c1)OCO3)[C@@H](OC(=O)Nc1cc(OC)c(OC)c(OC)c1)C2=O	.	/	.	/	/
CCOC(=O)N1CCN(c2cc3[nH]c(=S)[nH]c3cc2F)CC1	.	.	.	.	.
O=C(c1ccco1)N1CCN(C(=O)N2c3ccccc3Sc3ccccc32)CC1	.	.	.	.	32
COc1ccc(Cn2c3nc4ccccc4nc3c3c(=O)n(Cc4ccco4)c(C)nc32)cc1	/	.	/	42	4.5
O=C(NCCCN1CCN(CCCNC(=O)c2ccc(F)cc2)CC1)c1ccc(F)cc1	.	.	.	.	.
COc1ccc(N2CCN(C(=O)Cn3nnc(-c4ccc(OC)c(OC)c4)n3)CC2)cc1	.	.	.	.	15
COCCCn1c(SCC(=O)Nc2ccc(NC(=O)c3ccco3)c(OC)c2)nc2ccccc2c1=O	.	.	.	.	31.9
C=CCNc1nc(N(c2ccccc2)c2ccccc2)nc(-n2ccnc2)n1	.	.	.	.	.
Cc1ccc(Cl)cc1NC(=O)c1cnn2c1NC(c1ccco1)CC2C(F)(F)F (stereo not drawn)	.	.	.	.	.
Cc1cccc(NC2=C/C(=N/S(=O)(=O)c3cccs3)c3ccccc3C2=O)c1	.	/	.	/	/
CC1(C)Cc2c(c(N3CCOCC3)nc3sc4c(NN)ncnc4c23)CS1	2.8	6.3	.	17.3	.
COc1ccc(-n2ncc3c(NCCN4CCOCC4)ncnc32)cc1	.	.	.	.	.
CCOC(=O)c1[nH]c2c(c1C)C(=O)CC(c1ccc(F)cc1)C2 (stereo not drawn)	.	.	.	.	.
CC1=C(C)/C(=N\OS(=O)(=O)c2ccccc2)C=CC1=O	.	3.8	.	3.5	1.5
Clc1ccc(Cn2ncc3c(NCc4ccco4)ncnc32)c(Cl)c1	.	.	.	/	26
COC(=O)COc1ccc(S(=O)(=O)N2CCc3ccccc3C2)cc1	.	18.8	.	25.0	.
CCc1ccc(C2NC(=S)NC3=C2C(=O)N(c2ccccc2OC)C(c2ccc(CC)cc2)N3)cc1 (stereo not drawn)	.	/	.	/	/
COc1cccc(C2C3=C(N=c4s/c(=C\c5cccc(O)c5)c(=O)n42)c2ccccc2CC3)c1OC (stereo not drawn)	2.4	/	1.7	/	/
CCCCCOc1ccc(CSC(=N)N)cc1[N+](=O)[O-]	1.9	/	1.3	/	/
COc1ccc2c(=O)c3c(=O)n(Cc4ccco4)c(-c4cc(OC)c(OC)c(OC)c4)nc3oc2c1	.	.	.	.	13
SMILES	HCT116 bCat-KO	HUVEC prolif 384	HCT116 PTEN-null	Fibroblast inh	H69AR growth 86K
CCN(C1CCCCC1)S(=O)(=O)c1ccc(S(=O)(=O)N(CC(=O)Nc2ccccc2)C2CC2)cc1	.	.	.	.	.
COc1cccc(C2=NOC(C(=O)Nc3cc(C)nn3-c3ccccc3)C2)c1OC (stereo not drawn)	.	.	.	.	32
Cc1ccccc1N(CC(=O)N/N=C/c1ccc(Cl)cc1)C(=O)c1ccccc1	.	/	.	/	/
COc1ccc(-n2ncc3c(NCc4ccco4)ncnc32)cc1	.	.	.	.	.
COc1cccc(OCc2nc3ccccc3[nH]2)c1	.	.	.	.	.
Cc1ccccc1C(=O)c1c[nH]c(C(=O)NCCCn2ccnc2)c1	.	/	.	/	/
O=c1[nH]c2ccccc2n1CCCN1CCN(C(c2ccccc2)c2ccccc2)CC1	5.6	.	.	.	27
Cc1cc(C(=O)COC(=O)c2ccccc2O)c(C)n1Cc1cccs1	.	/	.	/	/
Cc1ccc(NC(=O)COC(=O)CNC(=O)c2cccc([N+](=O)[O-])c2)cc1S(=O)(=O)N1CCCCCC1	.	/	.	/	/
COc1cc(C2C3CN(C)CC=C3C(C#N)=C(N)C2(C#N)C#N)ccc1OC(C)C (stereo not drawn)	.	.	.	.	35
O=C(Nc1cccc(C(F)(F)F)c1)Nc1ccc(N2CCCC2)c(S(=O)(=O)Nc2ccccc2Cl)c1	1.5	/	1.5	/	/
COC(=O)c1ccccc1NC(=O)COC(C)=O	.	.	.	/	6.0
O=C(CN1CCCN(S(=O)(=O)c2ccc(Br)cc2)CC1)Nc1ccc2cn[nH]c2c1	/	.	/	.	2.1
Cc1ccc(C(C)C)c(Oc2nnnn2-c2ccccc2)c1	.	.	.	.	30
O=C(Nc1nc(-c2cc(Cl)sc2Cl)cs1)c1ccc(Br)s1	.	/	.	/	/
CSc1nc(SCC(=O)NC(c2ccccc2)c2ccccc2)c2c3c(sc2n1)CN(C)CC3	.	.	.	48	12
CC(NCCC(c1ccccc1)c1ccccc1)c1ccccc1 (stereo not drawn)	1.9	26	.	2.7	0.2
CC1=C(C(=O)Nc2ccccc2)C(c2ccc(C)cc2)N=C(Nc2nc3ccccc3o2)N1 (stereo not drawn)	.	/	3.6	/	/
Clc1ccc(-n2ncc3c(NCC4CCCO4)ncnc32)cc1 (stereo not drawn)	.	.	.	.	20
CCOc1ccccc1C(=O)N1CCC(n2nnc3cc(C)ccc32)CC1	.	.	.	.	.
Cc1cccc(Nc2ccccc2C(=O)OCC(=O)N(C)C2CCS(=O)(=O)C2)c1C (stereo not drawn)	.	/	.	/	/
Cc1cccc(S(=O)(=O)C(C#N)c2nc3ccccc3nc2N2CC(C)OC(C)C2)c1 (stereo not drawn)	.	.	.	.	.
COCCN1C(=O)c2oc3ccccc3c(=O)c2C1c1ccc(OC)c(OC)c1 (stereo not drawn)	0.1	.	0.2	.	.
CCOC(=O)c1c(N)sc2c(OC)c(Br)ccc12	.	27	.	.	.
COc1ccc(/C=C/C(=O)c2ccc(Cl)s2)cc1O	3.4	/	.	/	/
COc1ccc2cc3cc(C(=O)Nc4cc(OC)c(OC)c(OC)c4)oc3nc2c1	.	.	.	.	.
Cc1cc(C)n(S(=O)(=O)/C=C/c2ccccc2)n1	.	.	.	26	1.1
COC(=O)C1=C(Cn2cnc3ccccc32)NC(=O)NC1c1cc(C)ccc1C (stereo not drawn)	.	.	.	.	.
O=C(NC1(C(F)(F)F)C(=O)Nc2c1c(=O)[nH]c(=O)n2Cc1ccccc1)c1ccco1 (stereo not drawn)	.	.	.	.	.
Cc1nc(NC2=NCN(CCCN3CCOCC3)CN2)nc2c(C)cccc12	.	.	.	28.5	2.3
